ChEMBL document CHEMBL2401735, “Synthesis and cytotoxicity of novel (thiazol-2-yl)hydrazine derivatives as promising anti-Candida agents” (Eur J Med Chem, 2013)
In brackets after ≈: the same amount, converted by molar mass.

Key:
[1] = Cytotoxicity against human Hep2 cells assessed as reduction of cell viability after 24 hrs by trypan blue exclusion assay; format: cell-based; conditions: HEp-2 cells
Procedure, shortened: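 Hep2 cells in DMEM with 10% FBS, penicillin-streptomycin, 5% CO₂, 37 °C. Cells at 1 × 10⁵/mL exposed 24 h to seven concentrations (0.005-100 µg/mL), DMSO ≤0.5% final; controls were medium alone, DMSO, and 1 mM sodium nitroprusside. Cells scraped, allowed 30 min recovery, mixed 1:1 with 0.4% trypan blue, counted by hemocytometer by two operators.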

[2] = Cytotoxicity against human Hep2 cells assessed as cell survival fraction at 0.005 ug/ml after 24 hrs by trypan blue exclusion assay (reference value: 97 to 98%); format: cell-based; conditions: HEp-2 cells, read-out: Survival
[3] = Cytotoxicity against human Hep2 cells assessed as cell survival fraction at 0.05 ug/ml after 24 hrs by trypan blue exclusion assay (reference value: 97 to 98%); format: cell-based; conditions: HEp-2 cells, read-out: Survival
[4] = Cytotoxicity against human Hep2 cells assessed as cell survival fraction at 0.5 ug/ml after 24 hrs by trypan blue exclusion assay (reference value: 97 to 98%); format: cell-based; conditions: HEp-2 cells, read-out: Survival
[5] = Cytotoxicity against human Hep2 cells assessed as cell survival fraction at 5 ug/ml after 24 hrs by trypan blue exclusion assay (reference value: 97 to 98%); format: cell-based; conditions: HEp-2 cells, read-out: Survival
[6] = Cytotoxicity against human Hep2 cells assessed as cell survival fraction at 10 ug/ml after 24 hrs by trypan blue exclusion assay (reference value: 97 to 98%); format: cell-based; conditions: HEp-2 cells, read-out: Survival
[7] = Cytotoxicity against human Hep2 cells assessed as cell survival fraction at 50 ug/ml after 24 hrs by trypan blue exclusion assay (reference value: 97 to 98%); format: cell-based; conditions: HEp-2 cells, read-out: Survival
[8] = Cytotoxicity against human Hep2 cells assessed as cell survival fraction at 100 ug/ml after 24 hrs by trypan blue exclusion assay (reference value: 97 to 98%); format: cell-based; conditions: HEp-2 cells, read-out: Survival
[Candida] sake = Anticandida activity against Candida sake clinical isolate assessed as growth inhibition after 24 hrs by broth microdilution method; format: functional; conditions: Fermentozyma sake
Procedure, shortened: (§1)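 Clinical Candida isolates subcultured for purity and optimal growth before testing; compounds dissolved in DMSO. Broth microdilution per NCCLS in Sabouraud dextrose broth, serial dilutions, inoculum about 10³/mL, with growth control and medium-only control; 24 h incubation at 37 °C. MIC is the lowest concentration giving complete visible inhibition.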

Candida parapsilosis = assay: Anticandida activity against Candida parapsilosis clinical isolate assessed as growth inhibition after 24 hrs by broth microdilution method; format: functional; conditions: Lodderomyces parapsilosis; procedure, shortened: as §1
Pichia kudriavzevii = assay: Anticandida activity against Candida krusei clinical isolate assessed as growth inhibition after 24 hrs by broth microdilution method; format: functional; procedure, shortened: as §1
Candida tropicalis = assay: Anticandida activity against Candida tropicalis clinical isolate assessed as growth inhibition after 24 hrs by broth microdilution method; format: functional; procedure, shortened: as §1
Nakaseomyces glabratus = assay: Anticandida activity against Candida glabrata clinical isolate assessed as growth inhibition after 24 hrs by broth microdilution method; format: functional; procedure, shortened: as §1
Candida albicans = assay: Anticandida activity against Candida albicans clinical isolate assessed as growth inhibition after 24 hrs by broth microdilution method; format: functional; procedure, shortened: as §1
Klebsiella oxytoca = assay: Antibacterial activity against Klebsiella oxytoca assessed as growth inhibition after 18 to 22 hrs by broth microdilution method; format: functional
Procedure, shortened: (§2)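 Bacterial isolates subcultured for purity, identified conventionally. Broth microdilution per NCCLS in Mueller-Hinton II broth; plates with growth control (no compound) and medium-only control, incubated 18-22 h at 35 °C. MIC taken as lowest concentration giving complete growth inhibition by unaided eye.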

Proteus mirabilis = assay: Antibacterial activity against Proteus mirabilis assessed as growth inhibition after 18 to 22 hrs by broth microdilution method; format: functional; procedure, shortened: as §2
Enterobacter sp. = assay: Antibacterial activity against Enterobacter spp. assessed as growth inhibition after 18 to 22 hrs by broth microdilution method; format: functional; procedure, shortened: as §2
Escherichia coli = assay: Antibacterial activity against Escherichia coli assessed as growth inhibition after 18 to 22 hrs by broth microdilution method; format: functional; procedure, shortened: as §2
Enterococcus faecalis = assay: Antibacterial activity against […] assessed as growth inhibition after 18 to 22 hrs by broth microdilution method; format: functional; procedure, shortened: as §2
Staphylococcus warneri = assay: Antibacterial activity against Staphylococcus warneri assessed as growth inhibition after 18 to 22 hrs by broth microdilution method; format: functional; procedure, shortened: as §2
Staphylococcus aureus = assay: Antibacterial activity against Staphylococcus aureus assessed as growth inhibition after 18 to 22 hrs by broth microdilution method; format: functional; procedure, shortened: as §2
[9] = tested on: Streptococcus alpha-hemolyticus; assay: Antibacterial activity against Streptococcus alpha-hemolyticus assessed as growth inhibition after 18 to 22 hrs by broth microdilution method

| Structure (SMILES) | CC50 at 24 h [1] | viability at 24 h, 0.005 ug/ml [2] | viability at 24 h, 0.05 ug/ml [3] | viability at 24 h, 0.5 ug/ml [4] | viability at 24 h, 5 ug/ml [5] | viability at 24 h, 10 ug/ml [6] | MIC ([Candida] sake) | MIC (Candida parapsilosis) | MIC (Pichia kudriavzevii) | MIC (Candida tropicalis) | MIC (Nakaseomyces glabratus) | MIC (Candida albicans) | MIC (Klebsiella oxytoca) | MIC (Proteus mirabilis) | MIC (Enterobacter sp.) | MIC (Escherichia coli) | MIC (Enterococcus faecalis) | MIC (Staphylococcus warneri) | MIC (Staphylococcus aureus) | MIC [9] | further results |
| --- | --- | --- | --- | --- | --- | --- | --- | --- | --- | --- | --- | --- | --- | --- | --- | --- | --- | --- | --- | --- | --- |
| CCC(CC)=NNc1nc(-c2ccc(C)cc2)cs1 | ≥ 100 µg/mL | 94.6% | 92.2% | 86% | 84% | 72.4% | 2 µg/mL (≈ 7.32 µM) | 2 µg/mL (≈ 7.32 µM) | 2 µg/mL (≈ 7.32 µM) | 2 µg/mL (≈ 7.32 µM) | 0.25 µg/mL (≈ 0.914 µM) | 0.5 µg/mL (≈ 1.83 µM) | > 256 µg/mL | > 256 µg/mL | > 256 µg/mL | > 256 µg/mL | > 256 µg/mL | > 256 µg/mL | > 256 µg/mL | > 256 µg/mL | viability at 24 h, 50 ug/ml [7]: 67%; viability at 24 h, 100 ug/ml [8]: 77% |
| C=CCC/C(C)=N/Nc1nc(-c2ccc(OC)cc2)cs1 | 35 µg/mL (≈ 116 µM) | 94% | 91.2% | 83% | 84% | 72.4% | 2 µg/mL (≈ 6.64 µM) | 2 µg/mL (≈ 6.64 µM) | 2 µg/mL (≈ 6.64 µM) | 2 µg/mL (≈ 6.64 µM) | 0.5 µg/mL (≈ 1.66 µM) | 0.5 µg/mL (≈ 1.66 µM) | > 256 µg/mL | > 256 µg/mL | > 256 µg/mL | > 256 µg/mL | > 256 µg/mL | > 256 µg/mL | > 256 µg/mL | > 256 µg/mL | viability at 24 h, 50 ug/ml [7]: 0%; viability at 24 h, 100 ug/ml [8]: 0% |
| C/C(=N\Nc1nc(-c2ccc(Cl)cc2Cl)cs1)C1CCCCC1 | 42 µg/mL (≈ 114 µM) | 97.2% | 96% | 95% | 94% | 88% | 2 µg/mL (≈ 5.43 µM) | 2 µg/mL (≈ 5.43 µM) | 2 µg/mL (≈ 5.43 µM) | 2 µg/mL (≈ 5.43 µM) | 2 µg/mL (≈ 5.43 µM) | 0.25 µg/mL (≈ 0.679 µM) | > 256 µg/mL | > 256 µg/mL | > 256 µg/mL | > 256 µg/mL | > 256 µg/mL | > 256 µg/mL | > 256 µg/mL | > 256 µg/mL | viability at 24 h, 50 ug/ml [7]: 0%; viability at 24 h, 100 ug/ml [8]: 0% |
| CCC/C(C)=N/Nc1nc(-c2ccc(OC)cc2)cs1 | 36 µg/mL (≈ 124 µM) | 92% | 90% | 88% | 83% | 75.5% | 2 µg/mL (≈ 6.91 µM) | 2 µg/mL (≈ 6.91 µM) | 2 µg/mL (≈ 6.91 µM) | 2 µg/mL (≈ 6.91 µM) | 2 µg/mL (≈ 6.91 µM) | 0.25 µg/mL (≈ 0.864 µM) | > 256 µg/mL | > 256 µg/mL | > 256 µg/mL | > 256 µg/mL | > 256 µg/mL | > 256 µg/mL | > 256 µg/mL | > 256 µg/mL | viability at 24 h, 50 ug/ml [7]: 0%; viability at 24 h, 100 ug/ml [8]: 0% |
| Clc1ccc(-c2csc(NN=C3CCCCCCC3)n2)c(Cl)c1 | 41 µg/mL (≈ 111 µM) | 94% | 93% | 92.4% | 90% | 87.5% | 2 µg/mL (≈ 5.43 µM) | 8 µg/mL (≈ 21.7 µM) | 2 µg/mL (≈ 5.43 µM) | 2 µg/mL (≈ 5.43 µM) | 2 µg/mL (≈ 5.43 µM) | 0.5 µg/mL (≈ 1.36 µM) | > 256 µg/mL | > 256 µg/mL | > 256 µg/mL | > 256 µg/mL | > 256 µg/mL | > 256 µg/mL | > 256 µg/mL | > 256 µg/mL | viability at 24 h, 50 ug/ml [7]: 0%; viability at 24 h, 100 ug/ml [8]: 0% |
| CC(C)=NNc1nc(-c2ccc(Cl)cc2Cl)cs1 |  |  |  |  |  |  | 8 µg/mL (≈ 26.6 µM) | 8 µg/mL (≈ 26.6 µM) | 8 µg/mL (≈ 26.6 µM) | 4 µg/mL (≈ 13.3 µM) | 2 µg/mL (≈ 6.66 µM) | 2 µg/mL (≈ 6.66 µM) | > 256 µg/mL | > 256 µg/mL | > 256 µg/mL | > 256 µg/mL | > 256 µg/mL | > 256 µg/mL | > 256 µg/mL | > 256 µg/mL |  |
| CCCCC/C(C)=N/Nc1nc(-c2ccc(OC)cc2OC)cs1 |  |  |  |  |  |  | 256 µg/mL (≈ 737 µM) | 256 µg/mL (≈ 737 µM) | 256 µg/mL (≈ 737 µM) | 256 µg/mL (≈ 737 µM) | 128 µg/mL (≈ 368 µM) | 64 µg/mL (≈ 184 µM) | > 256 µg/mL | > 256 µg/mL | > 256 µg/mL | > 256 µg/mL | > 256 µg/mL | > 256 µg/mL | > 256 µg/mL | > 256 µg/mL |  |
